Among the data in ChEMBL document CHEMBL1147083, “High-throughput synergy screening identifies microbial metabolites as combination agents for the treatment of fungal infections” (Proc Natl Acad Sci U S A, 2007) are Activity, Survival and Log10 cfu values, retold here.

Data set [1] relates to HepG2. Briefly: Toxicity against human HepG2 cells at 100 ug/ml. Format: cell-based.
The subject of data set [2] is HepG2. Briefly: Toxicity against human HepG2 cells at 50 ug/ml. Format: cell-based.
The subject of data set [3] is HepG2. Briefly: Toxicity against human HepG2 cells at 6.25 ug/ml in presence of merine microbial F10104 extract. Format: cell-based.
For data set [4], the system named is Candida parapsilosis. Briefly: Antifungal activity against Candida parapsilosis infected cyclophosphamide-immunocompromized Crl:CD1(ICR) mouse assessed as survival at 0.5 mg/kg, po for 5 days. The data set is classed as functional. In outline: (§1)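 Female ICR (Crl:CD-1) mice on cyclophosphamide 100 mg/kg i.p. daily for 3 days, then infected i.p. on day 3 with 1 × 10^4 C. parapsilosis ATCC 22019 blastospores. Oral gavage dosing started 6 h postinfection and continued once daily for 5 days, with saline placebo. Mice observed thrice daily for […]. Moribund animals were killed and counted as dying the next day. Mean survival time compared to controls by one-way ANOVA and Kaplan–Meier.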

Data set [5] relates to Candida parapsilosis. Briefly: Antifungal activity against Candida parapsilosis infected cyclophosphamide-immunocompromized Crl:CD1(ICR) mouse assessed as survival at 0.5 mg/kg, po for 5 days in presence of beauvericin. Format: functional. In outline: as §1
Data set [6] deals with Candida parapsilosis. Briefly: Antifungal activity against Candida parapsilosis infected cyclophosphamide-immunocompromized Crl:CD1(ICR) mouse assessed as survival at 10 mg/kg, po for 5 days. The data set is classed as functional. In outline: as §1
In data set [7] the test system is Candida parapsilosis. Briefly: Antifungal activity against Candida parapsilosis infected cyclophosphamide-immunocompromized Crl:CD1(ICR) mouse assessed as survival at 50 mg/kg, po for 5 days. The data set is classed as functional. The essentials: as §1
The subject of data set [8] is Candida parapsilosis. Briefly: Antifungal activity against Candida parapsilosis infected cyclophosphamide-immunocompromized Crl:CD1(ICR) mouse assessed as fungal density in kidney at 0.5 mg/kg, po for 5 days measured on day 12. The data set is classed as functional. The essentials:
(§2)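 Female specific-pathogen-free ICR (Crl:CD-1) mice, ≈20–22 g, made neutropenic with cyclophosphamide 100 mg/kg i.p. once daily for 3 days. On day 3, infected i.p. with 1 × 10^4 C. parapsilosis ATCC 22019 blastospores. Oral gavage dosing began 6 h postinfection, then once daily for 5 days; placebo was 0.1 ml saline. Left kidney or lungs homogenized in 0.9% saline and plated on Sabouraud dextrose agar, 48 h at 35°C. Result is log10 cfu/g (n = 5).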

Data set [9] deals with Candida parapsilosis. Briefly: Antifungal activity against Candida parapsilosis infected cyclophosphamide-immunocompromized Crl:CD1(ICR) mouse assessed as fungal density in kidney at 0.5 mg/kg, po for 5 days measured on day 12 in presence beauvericin. Format: functional. In outline: as §2
Data set [10] relates to Candida parapsilosis. Briefly: Antifungal activity against Candida parapsilosis infected cyclophosphamide-immunocompromized Crl:CD1(ICR) mouse assessed as fungal density in kidney at 10 mg/kg, po for 5 days measured on day 12. Format: functional. The essentials:
as §2

Data set [11] has as its system Candida parapsilosis. Briefly: Antifungal activity against Candida parapsilosis infected cyclophosphamide-immunocompromized Crl:CD1(ICR) mouse assessed as fungal density in kidney at 50 mg/kg, po for 5 days measured on day 12. Format: functional. In outline: as §2
Data set [12] relates to Candida parapsilosis. Briefly: Antifungal activity against Candida parapsilosis infected cyclophosphamide-immunocompromized Crl:CD1(ICR) mouse assessed as fungal density in lung at 0.5 mg/kg, po for 5 days measured on day 12. Format: functional. In outline:
as §2

For data set [13], the system named is Candida parapsilosis. Briefly: Antifungal activity against Candida parapsilosis infected cyclophosphamide-immunocompromized Crl:CD1(ICR) mouse assessed as fungal density in lung at 0.5 mg/kg, po for 5 days measured on day 12 in presence beauvericin. The data set is classed as functional. In outline:
as §2

For data set [14], the system named is Candida parapsilosis. Briefly: Antifungal activity against Candida parapsilosis infected cyclophosphamide-immunocompromized Crl:CD1(ICR) mouse assessed as fungal density in lung at 10 mg/kg, po for 5 days measured on day 12. Format: functional. The essentials:
as §2

Data set [15] relates to Candida parapsilosis. Briefly: Antifungal activity against Candida parapsilosis infected cyclophosphamide-immunocompromized Crl:CD1(ICR) mouse assessed as fungal density in lung at 50 mg/kg, po for 5 days measured on day 12. The data set is classed as functional. The essentials: as §2
In data set [16] the test system is Candida parapsilosis. Briefly: Antifungal activity against Candida parapsilosis infected cyclophosphamide-immunocompromized Crl:CD1(ICR) mouse assessed as fungal density in brain at 0.5 mg/kg, po for 5 days measured on day 12. Format: functional.

Structures are written as SMILES. Where only a bound is given, the exact number is not on record here.

Regarding `CC(=O)N1CCN(c2ccc(OCC3COC(Cn4ccnc4)(c4ccc(Cl)cc4Cl)O3)cc2)CC1` (centres undefined) [KETOCONAZOLE], the Activity entry is on record as “Toxic” in the data set on HepG2 [1], “Toxic” in the data set with HepG2 [2] and “Non-toxic” in the data set on HepG2 [3]. Besides, the Survival in the data set on Candida parapsilosis [4] was 9.2 days; in the data set with Candida parapsilosis [5] it was above 21 days; with Candida parapsilosis [6], 14.2 days; with Candida parapsilosis [7] it was 19.4 days. Also, the Log10 cfu in the data set with Candida parapsilosis [8] is 8.4; with Candida parapsilosis [9], 1.3; with Candida parapsilosis [10], 7.6; with Candida parapsilosis [11], 5.5; in the data set on Candida parapsilosis [12], 4.8; in the data set on Candida parapsilosis [13], 1.2. The Log10 cfu stood at 3.5 in the data set on Candida parapsilosis [14] and 2.6 with Candida parapsilosis [15].

For `CC(C)[C@@H]1OC(=O)[C@@H](Cc2ccccc2)N(C)C(=O)[C@H](C(C)C)OC(=O)[C@@H](Cc2ccccc2)N(C)C(=O)[C@H](C(C)C)OC(=O)[C@@H](Cc2ccccc2)N(C)C1=O` (single isomer, unassigned) [BEAUVERICIN], the Survival with Candida parapsilosis [4] was 8.3 days. The Log10 cfu turned out to be 9.3 in the data set with Candida parapsilosis [8], 5.2 in the data set with Candida parapsilosis [12] and 3.2 in the data set with Candida parapsilosis [16].
